Assay results published in ChEMBL document CHEMBL1157365, “Efficacy of telavancin in the treatment of experimental endocarditis due to glycopeptide-intermediate Staphylococcus aureus” (Antimicrob Agents Chemother, 2007).
≈ marks a conversion by molar mass, not a printed value. Calls of active or inactive are those of the source.

How the values were obtained:
[1] = system: Staphylococcus aureus; assay: Antibacterial activity against glycopeptide-intermediate resistant Staphylococcus aureus ATCC 700788 by microbroth dilution method; format: functional
Procedure, shortened: (§1)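 MIC and MBC were determined by broth microdilution in cation-adjusted Mueller-Hinton broth per CLSI guidelines. S. aureus ATCC 29213 served as the control strain. Strains were stored frozen in skim milk at −80°C and subcultured on 5% sheep blood Columbia agar before each run.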

[2] = system: Staphylococcus aureus; assay: Antibacterial activity against glycopeptide-intermediate resistant Staphylococcus aureus HIP 5836 isolate by microbroth dilution method; format: functional; procedure, shortened: as §1
[3] = system: Staphylococcus aureus; assay: Antibacterial activity against glycopeptide-intermediate resistant Staphylococcus aureus HIP 5836 isolate assessed as reduction of bacterial count after 24 hrs by time kill curve study; format: functional
Procedure, shortened: (§2)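 Duplicate time-kill curves followed CLSI criteria with an inoculum of 10⁵ CFU/ml. Viable counts were taken at 0, 4 and 24 h. Bactericidal activity was defined as a ≥3 log₁₀ CFU/ml drop at 24 h versus the starting inoculum.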

[4] = system: Staphylococcus aureus; assay: Antibacterial activity against glycopeptide-intermediate resistant Staphylococcus aureus ATCC 700788 assessed as reduction of bacterial count after 24 hrs by time kill curve study; format: functional; procedure, shortened: as §2
[5] = Cmax in human at 7.5 mg/kg, iv administered every 24 hrs; format: ADME, organism-based; design: dose 7.5 mg/kg, route intravenous; settings: in vivo
[6] = Terminal half life in human at 7.5 mg/kg, iv administered every 24 hrs; format: ADME, organism-based; design: dose 7.5 mg/kg, route intravenous; settings: in vivo
[7] = Terminal half life in human at 10 mg/kg, iv administered every 24 hrs; format: ADME, organism-based; design: dose 10 mg/kg, route intravenous; settings: in vivo
[8] = AUC in human at 7.5 mg/kg, iv administered every 24 hrs; format: ADME, organism-based; design: dose 7.5 mg/kg, route intravenous; settings: plasma
[9] = AUC in human at 10 mg/kg, iv administered every 24 hrs; format: ADME, organism-based; design: dose 10 mg/kg, route intravenous; settings: plasma
[10] = system: Homo sapiens; assay: Protein binding in human at 7.5 mg/kg, iv administered every 24 hrs; format: ADME, organism-based; design: dose 7.5 mg/kg, route intravenous; settings: in vivo
[11] = system: Staphylococcus aureus; assay: Antibacterial activity against glycopeptide-intermediate resistant Staphylococcus aureus HIP 5836 isolate infected New Zealand white rabbit endocarditis model assessed as sterile bacterial vegetation at 10 mg/kg, iv administered every 24 hrs for 2 days; format: functional
Procedure, shortened: (§3)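 After 24 h they were inoculated i.v. through the ear vein with 1 ml of 7 × 10⁵ CFU/ml. Bacteremia was confirmed at 18 h, after which animals were randomized. Human-like kinetics were delivered by computer-controlled pump through a cava catheter for 48 h. Animals were killed 6 drug half-lives later. Aortic vegetations were weighed, homogenized and cultured quantitatively on plates, with broth culture for 1 week. Results are median log₁₀ CFU/g: 2 for broth-only growth, 0 for sterile. Sterility rates were compared by Fisher's exact test.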

[12] = system: Staphylococcus aureus; assay: Antibacterial activity against glycopeptide-intermediate resistant Staphylococcus aureus HIP 5836 isolate infected New Zealand white rabbit endocarditis model assessed as bacterial count per gram of microbial vegetation at 10 mg/kg, iv administered every 24 hrs for 2 days; format: functional; procedure, shortened: as §3
[13] = Terminal half life in rabbit at 15 mg/kg, iv; format: ADME, organism-based, Oryctolagus cuniculus; design: dose 15 mg/kg, route intravenous; settings: in vivo
Procedure, shortened: (§4)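 Healthy rabbits (n = 5) received telavancin at 15 mg/kg i.v. Blood was drawn through a carotid artery catheter. Plasma telavancin was measured by a validated LC-MS/MS method with a lower limit of quantitation of 0.25 μg/ml. The first-order elimination constant, β-phase half-life and AUC were derived from the concentration-time data.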

[14] = AUC in rabbit at 15 mg/kg, iv; format: ADME, organism-based, Oryctolagus cuniculus; design: dose 15 mg/kg, route intravenous; settings: plasma; procedure, shortened: as §4
[15] = system: Oryctolagus cuniculus; assay: Protein binding in rabbit at 15 mg/kg, iv; format: ADME, organism-based; design: dose 15 mg/kg, route intravenous; settings: in vivo
[16] = system: Oryctolagus cuniculus; assay: Protein binding in rabbit at 10 mg/kg, iv; format: ADME, organism-based; design: dose 10 mg/kg, route intravenous; settings: in vivo
[17] = Terminal half life in rabbit at 7.5 mg/kg, iv administered once daily; format: ADME, organism-based, Oryctolagus cuniculus; design: dose 7.5 mg/kg, route intravenous; settings: in vivo
Procedure, shortened: (§5)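 A computer-controlled pump infused telavancin at precalculated flow rates to reproduce the human 7.5 mg/kg i.v. once-daily serum profile. Plasma levels were measured by validated LC-MS/MS (n = 3 or 5).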

[18] = AUC in rabbit at 7.5 mg/kg, iv administered once daily; format: ADME, organism-based, Oryctolagus cuniculus; design: dose 7.5 mg/kg, route intravenous; settings: plasma; procedure, shortened: as §5
[19] = Cmax in rabbit at 7.5 mg/kg, iv administered once daily; format: ADME, organism-based, Oryctolagus cuniculus; design: dose 7.5 mg/kg, route intravenous; settings: in vivo; procedure, shortened: as §5
[20] = Cmax in rabbit at 10 mg/kg, iv administered once daily; format: ADME, organism-based, Oryctolagus cuniculus; design: dose 10 mg/kg, route intravenous; settings: in vivo
[21] = Ratio of AUC in rabbit at 7.5 mg/kg, iv qd to MIC for Staphylococcus aureus HIP 5836 isolate; format: functional
Procedure, shortened: (§6)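 The AUC came from the rabbit infusion simulating human 7.5 mg/kg i.v. once daily. It was divided by each strain's MIC. MICs were determined by CLSI broth microdilution in cation-adjusted Mueller Hinton broth, with S. aureus ATCC 29213 as the control strain.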

[22] = Ratio of AUC in rabbit at 7.5 mg/kg, iv qd to MIC for Staphylococcus aureus ATCC 700788; format: functional; procedure, shortened: as §6
[23] = system: Staphylococcus aureus; assay: Antibacterial activity against glycopeptide-intermediate resistant Staphylococcus aureus ATCC 700788 infected New Zealand white rabbit endocarditis model assessed as survival at 10 mg/kg, iv administered every 24 hrs for 2 days; format: functional; procedure, shortened: as §3
[24] = system: Staphylococcus aureus; assay: Antibacterial activity against glycopeptide-intermediate resistant Staphylococcus aureus ATCC 700788 infected New Zealand white rabbit endocarditis model assessed as sterile bacterial vegetation at 10 mg/kg, iv administered every 24 hrs for 2 days; format: functional; procedure, shortened: as §3
[25] = system: Staphylococcus aureus; assay: Antibacterial activity against glycopeptide-intermediate resistant Staphylococcus aureus ATCC 700788 infected New Zealand white rabbit endocarditis model assessed as bacterial count per gram of microbial vegetation at 10 mg/kg, iv administered every 24 hrs for 2 days; format: functional; procedure, shortened: as §3
[26] = system: Staphylococcus aureus; assay: Antibacterial activity against glycopeptide-intermediate resistant Staphylococcus aureus HIP 5836 isolate infected New Zealand white rabbit endocarditis model assessed as survival at 10 mg/kg, iv administered every 24 hrs for 2 days; format: functional; procedure, shortened: as §3
[27] = system: Homo sapiens; assay: Protein binding in human at 10 mg/kg, iv administered every 24 hrs; format: ADME, organism-based; design: dose 10 mg/kg, route intravenous; settings: in vivo
[28] = Cmax in human at 1 g, iv administered every 12 hrs; format: ADME, organism-based; design: dose 1 g, route intravenous; settings: in vivo
[29] = Terminal half life in human at 1 g, iv administered every 12 hrs; format: ADME, organism-based; settings: in vivo
[30] = AUC in human at 1 g, iv administered every 12 hrs; format: ADME, organism-based; settings: plasma
[31] = Protein binding in human at 1 g, iv administered every 12 hrs; format: ADME, organism-based; settings: in vivo, read-out: PB
[32] = AUC in rabbit at 25 mg/kg, iv; format: ADME, organism-based, Oryctolagus cuniculus; design: dose 25 mg/kg, route intravenous; settings: plasma
Procedure, shortened: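 Five healthy rabbits received a 25 mg/kg i.v. dose through a jugular-to-cava catheter. Blood was drawn through a carotid catheter at 0, 0.25, 0.5, 1, 2, 3, 4, 5 and 6 h. Plasma vancomycin was measured by latex-boosted immunoturbidimetry, detection limit 0.8 μg/ml. Elimination rate, half-life and AUC were reported as mean ± variation.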

[33] = Terminal half life in rabbit at 1 g, iv administered twice daily; format: ADME, organism-based, Oryctolagus cuniculus; settings: in vivo
Procedure, shortened: (§7)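 Rabbits carried a carotid artery catheter for blood sampling and a jugular-to-cava catheter for infusion. A computer-controlled pump delivered the drug to simulate the human profile of 1 g i.v. twice daily. Vancomycin was measured by latex-boosted immunoturbidimetry, detection limit 0.8 μg/ml. Rabbits per group: n = 3 or 5.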

[34] = AUC in rabbit at 1 g, iv administered twice daily; format: ADME, organism-based, Oryctolagus cuniculus; settings: plasma; procedure, shortened: as §7
[35] = Cmax in rabbit at 1 g, iv administered twice daily; format: ADME, organism-based, Oryctolagus cuniculus; design: dose 1 g, route intravenous; settings: in vivo; procedure, shortened: as §7
[36] = Ratio of AUC in rabbit at 1 g, iv bid to MIC for Staphylococcus aureus HIP 5836 isolate; format: functional
Procedure, shortened: (§8)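 A computer-controlled pump infused vancomycin to mimic the human 1 g i.v. every-12-h profile. Blood was drawn at 0–6 h after infusion start. Vancomycin was measured by latex-boosted immunoturbidimetry (detection limit 0.8 μg/ml). AUC was divided by the MIC, determined by CLSI broth microdilution in cation-adjusted Mueller-Hinton broth.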

[37] = Ratio of AUC in rabbit at 1 g, iv bid to MIC for Staphylococcus aureus ATCC 700788; format: functional; procedure, shortened: as §8
[38] = system: Staphylococcus aureus; assay: Antibacterial activity against glycopeptide-intermediate resistant Staphylococcus aureus ATCC 700788 infected New Zealand white rabbit endocarditis model assessed as bacterial count per gram of microbial vegetation at 1 g, iv administered every 12 hrs for 2 days
[39] = system: Staphylococcus aureus; assay: Antibacterial activity against glycopeptide-intermediate resistant Staphylococcus aureus HIP 5836 isolate infected New Zealand white rabbit endocarditis model assessed as bacterial count per gram of microbial vegetation at 1 g, iv administered every 12 hrs for 2 days

SMILES: CCCCCCCCCCNCCN[C@@]1(C)C[C@H](O[C@H]2[C@H](Oc3c4cc5cc3Oc3ccc(cc3Cl)[C@@H](O)[C@@H](NC(=O)[C@@H](CC(C)C)NC)C(=O)N[C@@H](CC(N)=O)C(=O)N[C@H]5C(=O)N[C@H]3C(=O)N[C@H](C(=O)N[C@H](C(=O)O)c5cc(O)c(CNCP(=O)(O)O)c(O)c5-c5cc3ccc5O)[C@H](O)c3ccc(c(Cl)c3)O4)O[C@H](CO)[C@@H](O)[C@@H]2O)O[C@@H](C)[C@H]1O [TELAVANCIN]
- MBC [1]: 4 µg/mL (≈ 2.28 µM)
- MIC [1]: 1 µg/mL (≈ 0.57 µM)
- MBC [2]: 8 µg/mL (≈ 4.56 µM)
- MIC [2]: 4 µg/mL (≈ 2.28 µM)
- log10CFU/ml [3]: 2
- log10CFU/ml [4]: 2
- Cmax [5]: 89 µg/mL
- half-life [6]: 6.18 h
- half-life [7]: 7.41 h
- AUC at 24 h [8]: 604 µg·h/mL
- AUC at 24 h [9]: 785 µg·h/mL
- Activity [10]: 90%
- Activity [11]: 31%
- log10cfu [12]: 4.4
- half-life [13]: 1.2 h
- AUC [14]: 270 µg·h/mL
- Activity [15]: 90%
- Activity [16]: 90%
- half-life [17]: 4.6 h
- AUC [18]: 638 µg·h/mL
- Cmax [19]: 90 µg/mL
- Cmax [20]: 114 µg/mL
- RatioAUC/MIC [21]: 159.5
- RatioAUC/MIC [22]: 638
- Activity [23]: 94%
- Activity [24]: 37%
- log10cfu [25]: 4.6
- Activity [26]: 94%
- Activity [27]: 90%

SMILES: CN[C@H](CC(C)C)C(=O)N[C@H]1C(=O)N[C@@H](CC(N)=O)C(=O)N[C@H]2C(=O)N[C@H]3C(=O)N[C@H](C(=O)N[C@H](C(=O)O)c4cc(O)cc(O)c4-c4cc3ccc4O)[C@H](O)c3ccc(c(Cl)c3)Oc3cc2cc(c3O[C@@H]2O[C@H](CO)[C@@H](O)[C@H](O)[C@H]2O[C@H]2C[C@](C)(N)[C@H](O)[C@H](C)O2)Oc2ccc(cc2Cl)[C@H]1O [VANCOMYCIN]
- Cmax [28]: 52 µg/mL
- MBC [1]: 128 µg/mL (≈ 88.3 µM)
- MIC [1]: 8 µg/mL (≈ 5.52 µM)
- MBC [2]: 128 µg/mL (≈ 88.3 µM)
- MIC [2]: 8 µg/mL (≈ 5.52 µM)
- Activity [3]: Active
- Activity [4]: Active
- half-life [29]: 4.6 h
- AUC at 12 h [30]: 359 µg·h/mL
- fraction unbound at 12 h [31]: 0.5
- AUC [32]: 101 µg·h/mL
- half-life [33]: 3.8 h
- AUC [34]: 299 µg·h/mL
- Cmax [35]: 46 µg/mL
- RatioAUC/MIC [36]: 37.3
- RatioAUC/MIC [37]: 37.3
- log10cfu [38]: 6.6
- log10cfu [39]: 6.7
